Results reported in ChEMBL document CHEMBL1165965, “Synthesis and structure-activity relationships of 1,2,3,4-tetrahydropyrido[2,3-b]pyrazines as potent and selective inhibitors of the anaplastic lymphoma kinase” (Bioorg Med Chem, 2010).

Experiments:
[1] = molecular target: T1, Mitogen-activated protein kinase kinase kinase 13 (Homo sapiens) (UniProt O43283); assay: Inhibition of LZK at 1 uM
T1 sequence (whole entry): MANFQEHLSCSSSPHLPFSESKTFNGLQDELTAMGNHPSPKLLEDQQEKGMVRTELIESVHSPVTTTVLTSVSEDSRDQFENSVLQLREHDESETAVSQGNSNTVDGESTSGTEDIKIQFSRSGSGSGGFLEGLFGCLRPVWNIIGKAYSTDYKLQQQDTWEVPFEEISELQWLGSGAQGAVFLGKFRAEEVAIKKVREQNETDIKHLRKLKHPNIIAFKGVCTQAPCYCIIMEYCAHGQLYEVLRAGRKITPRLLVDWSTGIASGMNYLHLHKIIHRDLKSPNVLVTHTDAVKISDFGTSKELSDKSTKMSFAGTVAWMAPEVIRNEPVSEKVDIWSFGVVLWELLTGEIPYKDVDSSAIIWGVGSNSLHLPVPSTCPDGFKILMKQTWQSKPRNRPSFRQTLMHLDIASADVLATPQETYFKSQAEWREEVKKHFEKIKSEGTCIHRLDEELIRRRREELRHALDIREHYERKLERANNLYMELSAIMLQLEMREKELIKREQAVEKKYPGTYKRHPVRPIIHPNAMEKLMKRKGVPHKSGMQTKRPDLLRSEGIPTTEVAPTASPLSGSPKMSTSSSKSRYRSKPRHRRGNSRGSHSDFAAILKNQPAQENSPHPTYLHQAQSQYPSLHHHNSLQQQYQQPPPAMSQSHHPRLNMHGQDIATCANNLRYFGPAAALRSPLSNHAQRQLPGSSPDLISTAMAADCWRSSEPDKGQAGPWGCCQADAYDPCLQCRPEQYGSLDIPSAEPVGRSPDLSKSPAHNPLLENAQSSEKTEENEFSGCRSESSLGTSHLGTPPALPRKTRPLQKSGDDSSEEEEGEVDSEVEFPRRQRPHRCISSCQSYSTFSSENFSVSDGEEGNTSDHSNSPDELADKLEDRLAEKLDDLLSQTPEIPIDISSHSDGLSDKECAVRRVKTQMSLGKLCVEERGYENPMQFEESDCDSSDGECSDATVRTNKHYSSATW

[2] = molecular target: T2, Serine/threonine-protein kinase ULK3 (Homo sapiens) (UniProt Q6PHR2); assay: Inhibition of ULK3 at 1 uM
T2 sequence (whole entry): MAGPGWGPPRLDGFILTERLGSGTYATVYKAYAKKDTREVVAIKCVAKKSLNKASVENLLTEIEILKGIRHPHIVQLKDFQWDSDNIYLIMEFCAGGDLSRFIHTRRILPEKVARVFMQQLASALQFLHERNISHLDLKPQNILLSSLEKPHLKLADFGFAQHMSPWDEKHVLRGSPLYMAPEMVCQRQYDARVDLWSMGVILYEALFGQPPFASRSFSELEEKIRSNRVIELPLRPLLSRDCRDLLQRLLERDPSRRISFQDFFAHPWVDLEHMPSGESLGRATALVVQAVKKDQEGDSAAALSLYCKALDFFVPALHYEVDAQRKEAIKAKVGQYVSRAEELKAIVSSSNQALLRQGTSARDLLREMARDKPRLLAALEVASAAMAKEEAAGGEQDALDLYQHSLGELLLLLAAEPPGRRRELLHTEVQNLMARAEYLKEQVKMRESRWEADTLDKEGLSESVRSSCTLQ

[3] = molecular target: Homeodomain-interacting protein kinase 3 (Homo sapiens) (UniProt Q9H422); assay: Inhibition of HIPK3 at 1 uM
[4] = tested on: Mast/stem cell growth factor receptor Kit (Homo sapiens), P10721 [V559D,T670I]; assay: Inhibition of KIT V559D,T670I mutant at 1 uM
Outline: (§1)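 Single-concentration screen on the Ambit KINOMEscan platform, run against a panel of 250–400 kinases. Per-kinase inhibition was also summarized as S(90), the fraction of kinases inhibited by more than 90%.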

[5] = molecular target: Serine/threonine-protein kinase PAK 6 (Homo sapiens) (UniProt Q9NQU5); assay: Inhibition of PAK6 at 1 uM
[6] = molecular target: Angiopoietin-1 receptor (Homo sapiens) (UniProt Q02763); assay: Inhibition of TIE2 at 1 uM
[7] = molecular target: Serine/threonine-protein kinase MARK1 (Homo sapiens) (UniProt Q9P0L2); assay: Inhibition of MARK1 at 1 uM
Outline: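 Kinase-panel screen using KINOMEscan technology, with 250–400 kinases per panel. Each compound was tested at a single concentration, and inhibition of each kinase was recorded. Selectivity was summarised as S(90), the fraction of kinases inhibited by more than 90%.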

[8] = molecular target: T3, Calcium/calmodulin-dependent protein kinase type IV (Homo sapiens) (UniProt Q16566); assay: Inhibition of CAMK4 at 1 uM
T3 sequence (whole entry): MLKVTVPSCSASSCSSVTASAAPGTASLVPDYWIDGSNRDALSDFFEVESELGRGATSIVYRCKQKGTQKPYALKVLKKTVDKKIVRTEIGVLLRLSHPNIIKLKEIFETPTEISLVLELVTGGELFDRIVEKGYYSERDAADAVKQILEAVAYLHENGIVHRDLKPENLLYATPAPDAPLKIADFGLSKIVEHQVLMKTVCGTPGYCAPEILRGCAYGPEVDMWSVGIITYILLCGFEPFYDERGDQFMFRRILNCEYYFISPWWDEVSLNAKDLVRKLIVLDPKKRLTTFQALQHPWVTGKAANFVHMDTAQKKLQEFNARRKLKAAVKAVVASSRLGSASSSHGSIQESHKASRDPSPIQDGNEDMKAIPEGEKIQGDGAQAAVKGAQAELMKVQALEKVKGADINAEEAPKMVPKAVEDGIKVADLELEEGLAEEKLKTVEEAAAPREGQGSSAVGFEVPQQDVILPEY

[9] = molecular target: Casein kinase I isoform epsilon (Homo sapiens) (UniProt P49674); assay: Inhibition of CSNK1E at 1 uM
Outline: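 Single-concentration screen using Ambit Bioscience KINOMEscan technology across a panel of 250–400 kinases. Per-kinase inhibition from this screen was summarized as S(90), the fraction of kinases inhibited by more than 90%.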

[10] = molecular target: Serine/threonine-protein kinase PAK 3 (Homo sapiens) (UniProt O75914); assay: Inhibition of PAK3 at 1 uM
[11] = molecular target: Serine/threonine-protein kinase 10 (Homo sapiens) (UniProt O94804); assay: Inhibition of LOK at 1 uM; outline: as §1
[12] = molecular target: Serine/threonine-protein kinase 35 (Homo sapiens) (UniProt Q8TDR2); assay: Inhibition of STK35 at 1 uM
[13] = molecular target: Tyrosine-protein kinase Srms (Homo sapiens) (UniProt Q9H3Y6); assay: Inhibition of SRMS at 1 uM
Sequence of Tyrosine-protein kinase Srms (Homo sapiens) (Q9H3Y6 whole entry): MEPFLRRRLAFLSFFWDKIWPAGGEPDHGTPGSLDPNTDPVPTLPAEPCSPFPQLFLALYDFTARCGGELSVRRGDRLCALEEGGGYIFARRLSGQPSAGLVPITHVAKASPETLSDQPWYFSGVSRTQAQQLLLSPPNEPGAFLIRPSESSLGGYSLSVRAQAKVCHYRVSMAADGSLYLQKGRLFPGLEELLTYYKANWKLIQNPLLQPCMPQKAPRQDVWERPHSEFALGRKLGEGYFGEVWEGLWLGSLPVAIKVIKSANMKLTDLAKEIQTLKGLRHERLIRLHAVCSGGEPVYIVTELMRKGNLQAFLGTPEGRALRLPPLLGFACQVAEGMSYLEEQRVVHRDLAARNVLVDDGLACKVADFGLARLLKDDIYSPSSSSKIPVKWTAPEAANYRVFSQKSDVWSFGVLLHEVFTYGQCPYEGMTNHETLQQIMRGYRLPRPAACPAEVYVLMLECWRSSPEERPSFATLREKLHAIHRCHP

Sequence of Serine/threonine-protein kinase PAK 6 (Homo sapiens) (Q9NQU5 whole entry, looked up): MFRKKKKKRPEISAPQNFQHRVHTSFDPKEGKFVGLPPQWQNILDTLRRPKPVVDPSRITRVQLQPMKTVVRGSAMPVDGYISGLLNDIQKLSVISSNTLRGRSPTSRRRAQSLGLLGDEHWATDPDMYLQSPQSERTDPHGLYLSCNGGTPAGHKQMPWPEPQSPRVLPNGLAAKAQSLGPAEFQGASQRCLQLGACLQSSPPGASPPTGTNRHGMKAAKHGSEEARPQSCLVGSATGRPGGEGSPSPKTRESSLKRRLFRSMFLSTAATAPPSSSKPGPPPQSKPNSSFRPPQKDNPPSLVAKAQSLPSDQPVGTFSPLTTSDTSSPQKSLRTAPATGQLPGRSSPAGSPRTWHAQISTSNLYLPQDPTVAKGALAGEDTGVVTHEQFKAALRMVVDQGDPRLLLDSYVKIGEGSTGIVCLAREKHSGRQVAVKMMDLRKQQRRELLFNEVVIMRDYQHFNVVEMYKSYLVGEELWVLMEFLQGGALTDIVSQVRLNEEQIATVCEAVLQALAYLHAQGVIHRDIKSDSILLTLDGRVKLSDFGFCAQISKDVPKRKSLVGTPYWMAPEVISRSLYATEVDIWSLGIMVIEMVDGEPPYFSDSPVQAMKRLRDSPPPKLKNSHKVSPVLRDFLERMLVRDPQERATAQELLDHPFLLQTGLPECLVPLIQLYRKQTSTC
Sequence of Casein kinase I isoform epsilon (Homo sapiens) (P49674 whole entry, looked up, canonical isoform): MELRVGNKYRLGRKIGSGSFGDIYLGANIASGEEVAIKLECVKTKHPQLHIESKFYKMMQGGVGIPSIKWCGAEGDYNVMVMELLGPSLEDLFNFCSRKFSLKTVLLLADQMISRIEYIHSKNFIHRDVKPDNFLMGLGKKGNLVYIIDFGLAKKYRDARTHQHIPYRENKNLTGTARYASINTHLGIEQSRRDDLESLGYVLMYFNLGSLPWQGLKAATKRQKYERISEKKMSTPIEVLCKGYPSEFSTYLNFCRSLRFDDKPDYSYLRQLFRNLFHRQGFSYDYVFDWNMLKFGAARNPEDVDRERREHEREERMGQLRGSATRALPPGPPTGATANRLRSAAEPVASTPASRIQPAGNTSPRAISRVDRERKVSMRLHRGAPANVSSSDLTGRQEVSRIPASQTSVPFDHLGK
Sequence of Serine/threonine-protein kinase 35 (Homo sapiens) (Q8TDR2 whole entry): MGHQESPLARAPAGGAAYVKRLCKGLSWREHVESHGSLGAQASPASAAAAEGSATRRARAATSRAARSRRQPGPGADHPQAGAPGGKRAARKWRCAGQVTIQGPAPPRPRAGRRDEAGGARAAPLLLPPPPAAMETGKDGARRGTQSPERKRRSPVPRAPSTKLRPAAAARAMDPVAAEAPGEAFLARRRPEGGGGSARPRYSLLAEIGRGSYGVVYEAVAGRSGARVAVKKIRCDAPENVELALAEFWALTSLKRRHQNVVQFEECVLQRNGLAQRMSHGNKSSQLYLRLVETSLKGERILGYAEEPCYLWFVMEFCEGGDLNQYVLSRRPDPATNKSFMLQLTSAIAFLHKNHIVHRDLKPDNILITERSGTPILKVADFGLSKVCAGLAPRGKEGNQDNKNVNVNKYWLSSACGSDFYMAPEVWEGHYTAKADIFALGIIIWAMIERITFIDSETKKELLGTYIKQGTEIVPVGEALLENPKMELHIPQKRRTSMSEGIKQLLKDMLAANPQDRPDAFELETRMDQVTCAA
Sequence of Homeodomain-interacting protein kinase 3 (Homo sapiens) (Q9H422 whole entry, looked up): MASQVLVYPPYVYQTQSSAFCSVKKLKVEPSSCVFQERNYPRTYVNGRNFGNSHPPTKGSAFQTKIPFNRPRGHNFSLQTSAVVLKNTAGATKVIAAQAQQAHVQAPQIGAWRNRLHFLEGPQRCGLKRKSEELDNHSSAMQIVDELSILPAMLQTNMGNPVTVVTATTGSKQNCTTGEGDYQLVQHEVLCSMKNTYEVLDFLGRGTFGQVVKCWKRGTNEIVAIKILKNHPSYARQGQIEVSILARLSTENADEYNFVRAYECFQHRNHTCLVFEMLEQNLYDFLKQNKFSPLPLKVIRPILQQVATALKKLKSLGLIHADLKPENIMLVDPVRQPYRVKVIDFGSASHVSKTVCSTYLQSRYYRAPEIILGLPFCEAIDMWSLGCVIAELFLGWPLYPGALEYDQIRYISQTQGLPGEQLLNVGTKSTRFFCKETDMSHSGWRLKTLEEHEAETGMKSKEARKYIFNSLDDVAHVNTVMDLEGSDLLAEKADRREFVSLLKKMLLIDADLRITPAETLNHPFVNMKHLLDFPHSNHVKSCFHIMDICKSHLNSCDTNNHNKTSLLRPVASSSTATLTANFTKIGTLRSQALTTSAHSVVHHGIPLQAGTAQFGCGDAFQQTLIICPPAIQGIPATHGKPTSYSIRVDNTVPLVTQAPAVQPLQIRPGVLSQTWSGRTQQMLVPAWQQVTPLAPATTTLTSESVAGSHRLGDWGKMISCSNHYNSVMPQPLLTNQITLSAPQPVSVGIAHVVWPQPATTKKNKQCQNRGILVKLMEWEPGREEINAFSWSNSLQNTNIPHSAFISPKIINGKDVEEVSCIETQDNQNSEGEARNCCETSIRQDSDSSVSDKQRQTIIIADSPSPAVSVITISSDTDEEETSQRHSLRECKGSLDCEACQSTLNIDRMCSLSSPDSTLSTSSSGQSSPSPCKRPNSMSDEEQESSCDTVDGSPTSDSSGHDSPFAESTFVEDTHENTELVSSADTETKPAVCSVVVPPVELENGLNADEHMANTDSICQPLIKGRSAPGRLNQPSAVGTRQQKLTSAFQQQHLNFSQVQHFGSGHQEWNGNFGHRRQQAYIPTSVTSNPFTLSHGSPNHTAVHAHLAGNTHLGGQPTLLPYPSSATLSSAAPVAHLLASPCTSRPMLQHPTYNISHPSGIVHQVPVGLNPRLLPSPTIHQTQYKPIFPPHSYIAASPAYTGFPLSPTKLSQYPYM
Sequence of Serine/threonine-protein kinase 10 (Homo sapiens) (O94804 whole entry, looked up): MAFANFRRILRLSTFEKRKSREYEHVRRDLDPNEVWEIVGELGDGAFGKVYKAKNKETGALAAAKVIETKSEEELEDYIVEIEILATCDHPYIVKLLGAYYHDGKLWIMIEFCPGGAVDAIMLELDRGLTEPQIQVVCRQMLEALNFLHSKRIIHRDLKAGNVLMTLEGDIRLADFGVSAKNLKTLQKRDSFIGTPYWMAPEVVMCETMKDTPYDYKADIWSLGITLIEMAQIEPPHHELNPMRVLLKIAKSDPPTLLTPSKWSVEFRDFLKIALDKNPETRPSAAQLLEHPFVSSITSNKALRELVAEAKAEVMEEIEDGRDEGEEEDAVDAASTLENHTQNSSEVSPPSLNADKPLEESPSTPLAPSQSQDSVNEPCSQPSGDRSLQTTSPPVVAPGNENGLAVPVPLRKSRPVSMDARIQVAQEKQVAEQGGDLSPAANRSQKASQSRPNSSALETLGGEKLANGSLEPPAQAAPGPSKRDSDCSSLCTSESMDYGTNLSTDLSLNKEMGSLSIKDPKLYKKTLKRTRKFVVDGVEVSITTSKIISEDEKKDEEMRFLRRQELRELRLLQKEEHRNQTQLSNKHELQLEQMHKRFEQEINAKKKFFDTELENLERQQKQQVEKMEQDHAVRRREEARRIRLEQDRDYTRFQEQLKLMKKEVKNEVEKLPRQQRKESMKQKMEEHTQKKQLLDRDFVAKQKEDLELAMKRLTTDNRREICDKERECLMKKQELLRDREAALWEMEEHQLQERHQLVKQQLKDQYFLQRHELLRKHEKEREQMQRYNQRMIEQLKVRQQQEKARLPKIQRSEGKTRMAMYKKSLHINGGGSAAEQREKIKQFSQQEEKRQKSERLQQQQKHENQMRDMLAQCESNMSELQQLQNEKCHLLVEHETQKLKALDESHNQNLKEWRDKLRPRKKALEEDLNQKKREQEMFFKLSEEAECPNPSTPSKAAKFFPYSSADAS
Sequence of Serine/threonine-protein kinase PAK 3 (Homo sapiens) (O75914 whole entry, looked up): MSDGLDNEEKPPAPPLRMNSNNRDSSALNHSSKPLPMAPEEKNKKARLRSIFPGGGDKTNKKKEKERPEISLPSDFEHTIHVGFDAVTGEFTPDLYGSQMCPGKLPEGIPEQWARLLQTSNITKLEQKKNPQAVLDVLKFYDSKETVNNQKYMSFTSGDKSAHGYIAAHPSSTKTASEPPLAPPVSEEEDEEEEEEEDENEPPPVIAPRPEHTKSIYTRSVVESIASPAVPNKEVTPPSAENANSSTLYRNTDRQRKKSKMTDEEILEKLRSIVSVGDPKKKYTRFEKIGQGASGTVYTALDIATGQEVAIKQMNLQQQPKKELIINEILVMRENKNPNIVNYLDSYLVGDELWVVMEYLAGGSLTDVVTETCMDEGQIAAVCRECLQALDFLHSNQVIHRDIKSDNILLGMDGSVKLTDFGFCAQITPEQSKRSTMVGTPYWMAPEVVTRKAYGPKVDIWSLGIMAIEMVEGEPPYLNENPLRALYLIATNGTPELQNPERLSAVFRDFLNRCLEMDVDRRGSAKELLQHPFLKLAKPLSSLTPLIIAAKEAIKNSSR

CN1CCN(c2ccc(-c3cnc4c(c3)N(Cc3cc(Cl)ccc3Cl)CCN4)cn2)CC1
inhibition [1]: < 50%
inhibition [2]: < 50%
inhibition [3]: < 50%
inhibition [4]: < 50%
inhibition [5]: < 50%
inhibition [6]: < 50%
inhibition [7]: < 50%
inhibition [8]: < 50%
inhibition [9]: < 50%
inhibition [10]: < 50%
inhibition [11]: < 50%
inhibition [12]: < 50%
inhibition [13]: < 50%

CN1CCN(c2ccc(-c3cnc4c(c3)N(Cc3cc(Cl)ccc3C(F)(F)F)CCN4)cn2)CC1
inhibition [1]: < 50%
inhibition [2]: < 50%
inhibition [3]: < 50%
inhibition [4]: < 50%
inhibition [5]: < 50%
inhibition [6]: < 50%
inhibition [7]: < 50%
inhibition [8]: < 50%
inhibition [9]: < 50%
inhibition [10]: < 50%
inhibition [11]: < 50%
inhibition [12]: < 50%
inhibition [13]: < 50%

CN1CCN(c2ccc(-c3cnc4c(c3)N(Cc3c(F)ccc(F)c3Cl)CCN4)cn2)CC1
inhibition [1]: < 50%
inhibition [2]: < 50%
inhibition [3]: < 50%
inhibition [4]: < 50%
inhibition [5]: < 50%
inhibition [6]: < 50%
inhibition [7]: < 50%
inhibition [8]: < 50%
inhibition [9]: < 50%
inhibition [10]: < 50%
inhibition [11]: < 50%
inhibition [12]: < 50%
inhibition [13]: < 50%

O=C(c1ccc(-c2cnc3c(c2)N(Cc2cc(Cl)ccc2C(F)(F)F)CCN3)cc1)N1CCC(N2CCCC2)CC1
inhibition [4]: < 50%
inhibition [5]: < 50%
inhibition [6]: < 50%
inhibition [7]: < 50%
inhibition [9]: < 50%
inhibition [10]: < 50%
inhibition [11]: < 50%
inhibition [13]: < 50%

COC1CCN(C(=O)c2ccc(-c3cnc4c(c3)N(Cc3cc(Cl)ccc3C(F)(F)F)CCN4)cc2)CC1
inhibition [4]: < 50%
inhibition [5]: < 50%
inhibition [6]: < 50%
inhibition [7]: < 50%
inhibition [9]: < 50%
inhibition [10]: < 50%
inhibition [11]: < 50%
inhibition [13]: < 50%

FC(F)(F)c1ccc(Cl)cc1CN1CCNc2ncc(-c3ccnc(N4CCNCC4)c3)cc21
inhibition [1]: < 50%
inhibition [2]: < 50%
inhibition [3]: < 50%
inhibition [4]: 84%
inhibition [5]: < 50%
inhibition [6]: < 50%
inhibition [7]: < 50%
inhibition [8]: < 50%
inhibition [9]: < 50%
inhibition [10]: < 50%
inhibition [11]: 66%
inhibition [12]: < 50%
inhibition [13]: < 50%

CN1CCN(c2ccc(-c3cnc4c(c3)N(Cc3cc(F)ccc3F)CCN4)cn2)CC1
inhibition [1]: < 50%
inhibition [2]: < 50%
inhibition [3]: < 50%
inhibition [4]: < 50%
inhibition [5]: < 50%
inhibition [6]: < 50%
inhibition [7]: < 50%
inhibition [8]: < 50%
inhibition [9]: < 50%
inhibition [10]: < 50%
inhibition [11]: < 50%
inhibition [12]: < 50%
inhibition [13]: < 50%

O=C(c1ccc(-c2cnc3c(c2)N(Cc2cc(Cl)ccc2C(F)(F)F)CCN3)cc1)N1CCCCC1
inhibition [4]: < 50%
inhibition [5]: < 50%
inhibition [6]: < 50%
inhibition [7]: < 50%
inhibition [9]: < 50%
inhibition [10]: < 50%
inhibition [11]: < 50%

CC(=O)N1CCN(c2cc(-c3cnc4c(c3)N(Cc3cc(Cl)ccc3C(F)(F)F)CCN4)ccn2)CC1
inhibition [1]: < 50%
inhibition [2]: < 50%
inhibition [3]: < 50%
inhibition [4]: < 50%
inhibition [5]: < 50%
inhibition [6]: < 50%
inhibition [7]: < 50%
inhibition [8]: < 50%
inhibition [9]: < 50%
inhibition [10]: < 50%
inhibition [11]: < 50%
inhibition [12]: < 50%
inhibition [13]: < 50%

O=C(O)c1ccc(-c2cnc3c(c2)N(Cc2cc(Cl)ccc2C(F)(F)F)CCN3)cc1
inhibition [4]: < 50%
inhibition [5]: < 50%
inhibition [6]: < 50%
inhibition [7]: < 50%
inhibition [9]: < 50%
inhibition [10]: < 50%
inhibition [11]: < 50%
